A selection: hits, their analogues and other compounds. The true share with any hit is near 3.7%.
Redox H2O2 prof: compounds producing H2O2 with reducing agent – biochemical, NIH compound library profiling, artefact control for MLSCN library redox annotation, primary screen | DTT-dependent redox cycling H2O2, phenol red/HRP absorbance; 100% = 100 µM peroxide control, 0% = buffer | activation, % at 10 µM | actives 0.03% (n = 200,000) | AID 878, 2007;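 active = activation of at least 50% relative to the plate's high and low controls in the primary single-dose screen; inactive = activation below 50%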;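 also: compound incubated with DTT at 0.8 mM final as the reducing agent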
MT stabilize HCS: microtubule stabilizers in HeLa cells, primary screen, imaging, high-content imaging. AID 2205, 2009. actives 0.83% (n = 200,000). HeLa tubulin immunostaining HCS, 24 h; share of cells brighter than vehicle mean+2SD. % tubulin-high responders, % at 10 µM;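 active = plate Z-score above 3 for both tubulin-high and condensed-nucleus cell shares, with cell loss under 80%, at 10 µM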;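 also: anti alpha tubulin signal scored within the nucleus-defined area of each cell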
b-catenin transl: modulators of beta-catenin nuclear translocation, primary screen, imaging, HeLa cells, immunofluorescence, high-content; AID 1665, 2009; nuclear translocation activity, % at 5 µM; actives 0.3% (n = 190,000);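 active = nuclear translocation activity above 50% at 5 µM, with a well cell count of 50 or more; inconclusive = wells under 50 cells across six images, flagged as toxic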;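 also: per-cell ratio of nuclear to cytoplasmic median beta-catenin stain intensity; plate controls were DMSO negative control for no effect and GSK-3 inhibitor IX positive control for full effect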
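System: HeLa cells, endogenous beta-catenin; compound dosing: 5 µM primary single dose, 0.1% DMSO, 0.02–20 µM confirmation series; incubation: 24 h compound exposure at 37°C, 5% CO2; signal: beta-catenin immunofluorescence imaging with DAPI; evaluation: % activation, nuclear-to-cytoplasmic median beta-catenin signal ratio per cell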
Cl transport mod: KCC2 cotransporter modulators, thallium flux, primary screen, cell-based, HEK293 KCC2, FluoZin-2 fluorescence, MLSMR; Solute carrier family 12 member 5 (Homo sapiens), Q9H2X9; AID 1456, 2008; actives 2.2% (n = 190,000); B-score of Tl+ flux slope (higher = more flux/activation; lower = inhibition) at 10 µM; KCC2 cells, thallium flux FluoZin-2 fluorescence;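 active = thallium flux slope and its plate-corrected score both differing from the plate sample mean at a set confidence after two filtering rounds, in either direction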;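 also: slope of fluorescence scaled to starting intensity during 10 to 20 s after thallium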
ROMK mod: ROMK potassium channel modulators, primary screen, cell-based, thallium flux, MLSMR library; ATP-sensitive inward rectifier potassium channel 1 (Homo sapiens), P48048; Tet-inducible ROMK, thallium flux fluorescence; actives lie on both sides; B-score at 10 µM; actives 2% (n = 130,000); AID 1918, 2009;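 active = signal ratio slope over the read window, or its plate-corrected B-score, at least 3 SD from the plate mean, either direction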;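 also: B-score of the F/F0 ratio slope over 7 to 12 s after thallium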
ROMK hit retest: ROMK channel modulator hit retest, confirmation, cell-based, thallium flux, duplicate, resupplied hits; actives 54% (n = 3,000); normalized thallium flux (F/F0 slope) at 10 µM; AID 1917, 2009; shares compounds with ROMK mod; fluorescence ratio; stronger effect = lower value;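 active = Flux at 10 µM at least 3 SD below or above vehicle control mean in one or both replicates; inconclusive = no clear call, values can overlap the other calls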
* hit, by the source's call; ? = inconclusive; nt = not tested or not shown.

SMILES	Redox H2O2 prof	MT stabilize HCS	b-catenin transl	Cl transport mod	ROMK mod	ROMK hit retest
O=C1CC(c2ccco2)CC2=C1C1c3ccccc3C(=O)N1c1ccccc1N2 (stereo not drawn)	-1	16	nt	nt	6.9*	0.098*
COc1ccccc1/C=C(\C#N)C(=O)Nc1ccc(S(N)(=O)=O)cc1	0	3	-3	2	-3.3*	0.061*
Cc1ccccc1OCC(O)Cn1c(=N)n(Cc2ccccc2)c2ccccc21 (stereo not drawn)	nt	nt	1	1.4	-4.6*	0.05*
CCCCCCCCCCS(=O)(=O)N/N=C/c1ccc(O)cc1	0	4	0	0.0016	nt	nt
O=C(Nc1ccccc1)c1cc2ccc3ccccc3c2s1	nt	nt	2	-0.66	-0.1	nt
CC(=O)NS(=O)(=O)c1cccnc1Nc1ccc(Cl)cc1	0	2	-4	-0.66	nt	nt
CC(=O)Nc1cccc(C(=O)/C=C/c2ccc(N(C)C)cc2)c1	-1	2	1	-2.6	-3.7*	0.048*
Cc1cc(N/C(=N/S(=O)(=O)c2ccc(F)cc2)c2ccccc2)n(-c2ccccc2)n1	0	3	0	-1.4	-0.0081	nt
COc1ccc(/C=C/C2=Nc3ccccc3NC(C)(C)C2)cc1OC	nt	nt	2	-0.6	-7.8*	0.043*
Cc1ccc(/C=C(\C#N)C(=O)NCCN2CCOCC2)cc1	0	2	-4	0.5	-3.2*	0.06*
O=c1c2ccccc2c(/C=N/c2nnc(Cc3ccccc3)s2)c(O)n1-c1ccc(Cl)cn1	0	3	0	-2.5	-4.3*	0.06*
Cc1cccn2c(=O)c(/C=C3\SC(=S)NC3=O)c(NCCCN3CCOCC3)nc12	nt	nt	0	-4.6	nt	0.053*
COc1ccccc1N1CCN(C2CCN(C3CCC(c4ccccc4)CC3)CC2)CC1 (stereo not drawn)	-1	5	2	0.28	-3.1*	0.061*
COc1ccc(/C=C2/SC(c3ccc(C)cc3)=NC2=O)cc1OC	0	6	nt	nt	-3.2*	0.053*
O=C(NCc1ccco1)C1CC(c2ccc(F)cc2)=NO1 (stereo not drawn)	nt	nt	-2	0.17	nt	nt
CN=c1scc(C)n1/N=C/c1ccc(O)cc1O	1	6	0	nt	nt	?
C#CCNC(=O)/C=C/c1ccc(C)cc1	0	5	nt	1.4	0.58	nt
Cc1cnc(C(=O)Nc2ccc(F)cc2)cn1	2	2	nt	1.7	nt	nt
CC1(C)OC(=CC=Nc2ccc(Cl)cc2)OC1(C)C	nt	nt	-1	-0.33	nt	nt
O=C(CCOc1ccccc1)Nc1nnc(-c2ccc3c(c2)OCCO3)o1	0	4	-2	1.7	-0.62	nt
CCCCCn1c(=N)n(CC(O)COc2ccccc2OC)c2ccccc21 (stereo not drawn)	0	3	-2	0.41	nt	0.048*
O=C1C=C(NCCc2ccccc2)C2(CCCCC2)O1	0	3	-1	-1.7	-0.7	nt
COc1ccccc1C1SCCN1S(=O)(=O)c1cccc(C(F)(F)F)c1 (stereo not drawn)	0	2	nt	-1.5	-4.3*	0.066*
Cc1ccc2nc(NCCO)nc(-c3ccccc3)c2c1	0	15	2	0.83	nt	0.075
Cc1cc(C)nc(NC(=O)CSc2nccc(C)n2)n1	3	2	-3	0.37	2.8*	0.079
SMILES	Redox H2O2 prof	MT stabilize HCS	b-catenin transl	Cl transport mod	ROMK mod	ROMK hit retest
O=C(OCC(=O)N1CCc2ccccc2C1)c1cc(=O)[nH]c2ccccc12	nt	nt	0	-2.9	nt	nt
COc1ccc2[nH]c(C(=O)O)c(NS(=O)(=O)c3ccc(OC)c(OC)c3)c2c1	0	10	-3	nt	1.3	nt
Cc1nc2ccc(NC(=O)c3cccc(S(=O)(=O)N4CC(C)OC(C)C4)c3)cc2s1 (stereo not drawn)	0	1	nt	1.2	-0.1	nt
CCOC(=O)c1ccc(NC(=O)c2ccc(C)c(S(=O)(=O)N3CCOCC3)c2)cc1	0	2	nt	nt	-0.036	nt
CN(C)CCCNC(=O)/C(=C\c1ccc(-c2ccc(Br)cc2)o1)NC(=O)c1ccccc1	0	3	16	-1.3	-3.9*	0.054*
Oc1c(C=C2N=c3ccccc3=N2)sc(=S)n1C1CCCCC1	0	3	3	0.1	nt	?
COc1ccc(OC)c(CN2CCN(Cc3cccc4ccccc34)CC2)c1	-1	2	0	0.059	-3.9*	0.05*
CN(/C=C/C(=C\C=[N+](C)c1ccccc1)OCCCS(=O)(=O)[O-])c1ccccc1	1	5	0	-0.016	-3.1*	0.061*
Cc1cc(OCC(=O)N(C)C2CCCCC2)ccc1Cl	-1	3	-1	nt	nt	nt
O=C(O)C1CSC(c2ccccc2Cl)N1C(=O)c1ccc(Cl)cc1 (stereo not drawn)	-1	2	0	-0.69	0.0035	nt
COc1ccc(C)cc1NC(=S)N1CCN(S(C)(=O)=O)CC1	0	1	2	0.85	nt	nt
O=C(COC(=O)Cc1c(Cl)cccc1Cl)NCC1CCCO1 (stereo not drawn)	0	1	0	-0.16	-0.59	nt
Cc1ccc(C)c(Cn2c(O)c(N=NC(=S)Nc3ccccc3F)c3ccccc32)c1	-1	3	0	4	0.98	nt
CCOC(=O)C1=NN(C(C)=O)C2(CC(=O)N(c3cccc(C)c3)C2=O)C1 (stereo not drawn)	0	3	-3	-0.041	nt	nt
O=C(Nc1ccccc1)c1ccccc1NS(=O)(=O)c1ccc(Cl)s1	1	3	6	nt	nt	nt
CN(C)CCn1c(C(=O)Nc2ccccc2)cc2ccccc21	-1	5	-3	nt	nt	nt
CN(C)c1ccc(/C=C/c2cc[n+](C)cc2)cc1	0	3	nt	-1.7	-7.3*	0.044*
COc1ccc(CNC(=O)C(c2ccco2)N(C(=O)CNS(=O)(=O)c2ccccc2)c2ccccc2C)cc1 (stereo not drawn)	-1	4	1	-0.43	-5*	0.045*
Cc1ccc(S(=O)(=O)N2CCc3ccccc3C2CC(=O)O)cc1 (stereo not drawn)	nt	nt	2	-1.2	nt	nt
C/C=C/c1c(F)c(F)c(Oc2ccc(C(=O)O)cc2)c(F)c1F	0	3	-1	nt	3.8*	0.09
Cc1ccccc1C(=O)Nc1ccccc1C(=O)N/N=C\c1ccco1	-4	2	2	0.27	-0.014	nt

High-throughput results from PubChem.
